Legend:
[1] = molecular target: NOS3 (Bos taurus, UniProt P29473); test: 14-C-L-arginine to 14-C-L-citrulline conversion by purified recombinant NOS3; type: biochemical, bovine; conditions: purified recombinant enzyme
How it was run: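 Purchased recombinant bovine NOS3, with NOS co-factors and 14C-L-arginine, with or without graded test compound, in near-dark conditions. 14C-L-citrulline formed was separated from 14C-L-arginine on a Dowex 50W-X8 cation-exchange column and counted by scintillation. Activity is given as percent inhibition.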

[2] = molecular target: NOS1 (Rattus norvegicus, UniProt P29476); test: 14-C-L-arginine to 14-C-L-citrulline conversion by purified recombinant NOS1; type: biochemical
How it was run: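 Purified recombinant rat NOS1 or human NOS2 holoprotein at 5 nM. Incubated 60 min at 37°C with 2.9 μM 14C-L-arginine and 10 μM unlabeled L-arginine in 50 mM HEPES pH 7.5, with 10 μM FAD, 1 mM DTT, 100 μM tetrahydrobiopterin, 200 μM NADPH, and graded test compound, in near-dark. Stopped with HEPES pH 5.5/citrulline/EDTA. 14C-citrulline separated on Dowex 50W-X8, scintillation-counted; percent inhibition calculated.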

[3] = test system: Raw 264.7 mouse macrophage cell line; test: NO production by interferon-gamma-activated macrophages; type: cell-based; conditions: 0.5, 2.0 or 8.0 μM for 24 hours with 500 units/ml murine interferon gamma
How it was run: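 Raw 264.7 cells kept by serial passage in RPMI-1640 with 10% FBS. Activated 24 h with 500 units/ml murine interferon-gamma, with 0, 0.5, 2.0 or 8.0 μM test compound present throughout. Loaded with 10 μM DAF-FM for 30 min, washed, and fluorescence read at 495/515 nm. NO production given as percent of control; SEM from 6 separate experiments.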

[4] = molecular target: NOS2 (Homo sapiens, UniProt P35228); test: 14-C-L-arginine to 14-C-L-citrulline conversion by purified recombinant NOS2; type: biochemical
[5] = molecular target: NOS2 oxygenase domain (Homo sapiens, UniProt P35228); test: CO binding to reduced NOS2 oxygenase domain heme; conditions: NOS2 oxygenase domain reduced with dithionite
Chain of NOS2 oxygenase domain (P35228 1-504 limits assumed): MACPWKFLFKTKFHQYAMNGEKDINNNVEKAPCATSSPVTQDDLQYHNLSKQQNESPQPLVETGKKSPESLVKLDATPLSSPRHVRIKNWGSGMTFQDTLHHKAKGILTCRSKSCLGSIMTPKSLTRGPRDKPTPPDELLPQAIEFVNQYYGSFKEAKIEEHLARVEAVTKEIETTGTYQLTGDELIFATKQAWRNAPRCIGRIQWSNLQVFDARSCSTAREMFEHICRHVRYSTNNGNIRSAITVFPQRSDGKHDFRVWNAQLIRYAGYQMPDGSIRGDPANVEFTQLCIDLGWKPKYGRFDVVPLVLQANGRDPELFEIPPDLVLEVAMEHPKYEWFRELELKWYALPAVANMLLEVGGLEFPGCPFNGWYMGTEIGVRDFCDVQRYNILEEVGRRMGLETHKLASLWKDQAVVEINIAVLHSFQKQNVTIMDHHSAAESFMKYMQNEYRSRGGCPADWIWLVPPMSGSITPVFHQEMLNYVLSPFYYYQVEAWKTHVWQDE
How it was run: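 Purified recombinant NOS2 oxygenase domain (about 3 μM final) reduced with dithionite and exposed to CO, with or without test compound. UV/visible spectra recorded, monitoring the ferrous-heme–CO peak at 445 nm.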

[6] = purified recombinant enzyme, 60 min, 37°C
[7] = agent exposed to light for 60 minutes (with light)
[8] = agent not exposed to light (no light)

Compound	Estimated ED50 NOS3 [1] [µM]	Estimated ED50 NOS1 [2, 6] [µM]	NO production by cells [3]	Estimated ED50 NOS2 [4, 6] [µM]	Effect on CO-induced spectral changes (ferrous-CO adduct formation) [5]	Estimated ED50 NOS1 [2, 7] [µM]	Estimated ED50 NOS1 [2, 8] [µM]	Estimated ED50 NOS2 [4, 7] [µM]	Estimated ED50 NOS2 [4, 8] [µM]
C/C1=C2/[N-]C([C@H](CC(N)=O)[C@@]2(C)CCC(=O)NCC(C)O)[C@]2(C)N=C(/C(C)=C3N=C(/C=C4N=C1[C@@H](CCC(N)=O)C\4(C)C)[C@@H](CCC(N)=O)[C@]\3(C)CC(N)=O)[C@@H](CCC(N)=O)[C@]2(C)CC(N)=O.[C-]#N.[C-]#N.[Co] (stereo partly drawn) [Dicyanocobinamide]	0.33	0.23	dose-dependent inhibition	2.29	markedly diminished	–	–	–	–
C/C1=C2/[N-][C@H]([C@H](CC(N)=O)[C@@]2(C)CCC(=O)NC[C@@H](C)OP(=O)([O-])O[C@H]2[C@@H](O)[C@@H](n3cnc4cc(C)c(C)cc43)O[C@@H]2CO)[C@]2(C)N=C(/C(C)=C3N=C(/C=C4N=C1[C@@H](CCC(N)=O)C\4(C)C)[C@@H](CCC(N)=O)[C@]\3(C)CC(N)=O)[C@@H](CCC(N)=O)[C@]2(C)CC(N)=O.[Co+3].[OH-] [Hydroxocobalamin]	9.1	5.7	–	21.1	–	–	–	–	–
C/C1=C2N=C(/C=C3N=C(/C(C)=C4\[N-]C(C(CC(N)=O)C4(C)CCC(=O)NCC(C)OP(=O)([O-])OC4C(CO)OC(n5cnc6cc(C)c(C)cc65)C4O)C4(C)N=C1C(CCC(N)=O)C4(C)CC(N)=O)C(CCC(N)=O)C\3(C)C)C(CCC(N)=O)C/2(C)CC(N)=O.NC(CCC(=O)NC(C[S-])C(=O)NCC(=O)O)C(=O)O.[Co+3] (stereo not drawn) [Glutathionylcobalamin]	41.0	9.6	–	29.0	–	–	–	–	–
CC1(C)N([O])C(c2ccc(C(=O)[O-])cc2)=[N+]([O-])C1(C)C.[K+] [Carboxy-PTIO, 2-(4-Carboxyphenyl)-4,4,5,5-tetramethylimidazoline-1-oxyl-3-oxide (potassium salt)]	–	1360.0	–	1359.0	–	–	–	–	–
C/C1=C2/[N-][C@H]([C@H](CC(N)=O)[C@@]2(C)CCC(=O)NC[C@@H](C)OP(=O)([O-])O[C@H]2[C@@H](O)[C@@H](n3cnc4cc(C)c(C)cc43)O[C@@H]2CO)[C@]2(C)N=C(/C(C)=C3N=C(/C=C4N=C1[C@@H](CCC(N)=O)C\4(C)C)[C@@H](CCC(N)=O)[C@]\3(C)CC(N)=O)[C@@H](CCC(N)=O)[C@]2(C)CC(N)=O.[CH2-][C@H]1O[C@@H](n2cnc3c(N)ncnc32)[C@H](O)[C@@H]1O.[Co] [Adenosylcobalamin]	–	–	–	–	–	6.4	498.0	60.0	2148.0
C/C1=C2/[N-][C@H]([C@H](CC(N)=O)[C@@]2(C)CCC(=O)NC[C@H](C)OP(=O)([O-])O[C@H]2[C@@H](O)[C@@H](n3cnc4cc(C)c(C)cc43)O[C@@H]2CO)[C@]2(C)N=C(/C(C)=C3N=C(/C=C4N=C1[C@@H](CCC(N)=O)C\4(C)C)[C@@H](CCC(N)=O)[C@]\3(C)CC(N)=O)[C@@H](CCC(N)=O)[C@]2(C)CC(N)=O.[CH3-].[Co+3] [Methylcobalamin]	–	–	–	–	–	5.9	576.0	63.0	231.0
C/C1=C2/[N-][C@H]([C@H](CC(N)=O)[C@@]2(C)CCC(=O)NC[C@@H](C)O)[C@]2(C)N=C(/C(C)=C3N=C(/C=C4N=C1[C@@H](CCC(N)=O)C\4(C)C)[C@@H](CCC(N)=O)[C@]\3(C)CC(N)=O)[C@@H](CCC(N)=O)[C@]2(C)CC(N)=O.[Co+3] [Cobinamide]	43.0	15.0	–	50.0	–	–	–	–	–
Cyanocobalamin	519.0	72.0	–	1620.0	–	–	–	–	–

Source: article PMC2745708 (Free radical biology & medicine, 2009)
